# CYP2C9 inhib – blockers of cytochrome P450 2C9 activity – biochemical, luminescence, ADME assay, primary screen; P11712; CYP2C9 Supersomes, luciferin-H conversion; inhibition, % at 5 µM; 20% of 96,000 active;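 active means blocking of liver enzyme CYP2C9 beyond about 50% at 5 µM, limit read from the data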
# Target sequence (P11712 whole entry, looked up): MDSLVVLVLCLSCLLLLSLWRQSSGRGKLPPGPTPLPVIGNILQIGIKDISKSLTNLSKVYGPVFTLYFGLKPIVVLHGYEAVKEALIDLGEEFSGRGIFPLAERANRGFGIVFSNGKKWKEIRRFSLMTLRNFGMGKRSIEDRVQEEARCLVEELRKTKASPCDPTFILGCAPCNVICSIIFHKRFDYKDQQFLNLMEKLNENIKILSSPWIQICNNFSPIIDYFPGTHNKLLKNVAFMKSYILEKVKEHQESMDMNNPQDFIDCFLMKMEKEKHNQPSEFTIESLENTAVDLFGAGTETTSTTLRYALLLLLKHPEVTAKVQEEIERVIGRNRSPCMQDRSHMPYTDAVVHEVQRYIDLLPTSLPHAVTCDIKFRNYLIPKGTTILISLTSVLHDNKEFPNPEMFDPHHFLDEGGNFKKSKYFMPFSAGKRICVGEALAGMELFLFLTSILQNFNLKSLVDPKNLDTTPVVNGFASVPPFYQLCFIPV
# CYP2C19 inh – blockers of cytochrome P450 2C19 activity – biochemical, luminescence, ADME assay, primary screen; CYP2C19 Supersomes, luciferin-H EGE luminescence, 30 min; inhibition, % at 5 µM; P33261; 21% of 96,000 active;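 active means CYP2C19 inhibition above a set limit at 5 µM in the primary screen, cut at about 50% in these data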
# CYP2C19 activ – human CYP2C19 activators, primary screen, biochemical, luminescence; recombinant CYP2C19, luciferin-H EGE luminescence; stronger effect = higher value; 0 = fully inhibited enzyme, 1 = untreated enzyme; activation factor at 5 µM; Cytochrome P450 2C19 (Homo sapiens), P33261; 96,000 tested, under 10 active;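 active means activation factor of at least 2 at 5 µM in the primary screen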
# E coli WT exp – growth inhibitors of wild-type E. coli, primary screen, strain BW25113, expanded library, OD600; OD600 absorbance; growth inhibition, % at 100 µM; 0.15% of 98,000 active;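 active means growth inhibition above about 50% at one test dose, limit read from the data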;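 further: growth measured after 20 h incubation at 37 °C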
# tolC growth inh – growth inhibitors of E. coli tolC mutant, primary screen, strain BW25113 ΔtolC::kan, 384-well; OD615; growth inhibition, % at 10 µM (by protocol); 2.2% of 65,000 active; AID 573, 2007;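 active means growth inhibition at or above a cutoff equal to the mean over every tested compound plus 3 SD, cut at about 60% in these data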;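 further: growth measured after 20 h incubation at 37 °C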
#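 Test system: E. coli BW25113 ΔtolC::kan bacteria; incubation: 37 °C, 20 h exposure; medium: LB broth supplemented with 50 µg/mL kanamycin; read-out basis: percent growth inhibition; signal: A615 absorbance measurement; compound: 10 µM final, single dose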
# CYP2C9 act – human CYP2C9 activators, primary screen, biochemical, luminescence; 1.4% of 96,000 active; activation factor at 5 µM; recombinant CYP2C9, luciferin-H conversion; stronger effect = higher value; factor 1 = untreated enzyme, 0 = blocked; AID 1024, 2008; Cytochrome P450 2C9 (Homo sapiens), P11712;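 active means activation factor of 2 or more for CYP2C9 at a 5 µM dose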
# A number is an active result; 0 = inactive; - = not tested or not shown. An excerpt weighted towards active compounds, which were near 29% of everything screened.
SMILES,CYP2C9 inhib,CYP2C19 inh,CYP2C19 activ,E coli WT exp,tolC growth inh,CYP2C9 act
CCCC(=O)Nc1nc(-c2ccc(OC)cc2)cs1,96,64,0,0,-,0
COCCn1c(SCC(=O)Nc2ccc(S(=O)(=O)N(C)C)cc2)nc2ccccc21,0,0,0,0,-,0
COc1ccc(S(=O)(=O)N(Cc2nc3ccccc3c(=O)[nH]2)C2CCCC2)cc1,94,85,0,0,0,0
CC1(C)CC(=O)c2cnc(NC(=O)C3CCCC3)nc2C1,0,0,0,0,0,0
COCCCNC(=O)CCn1c(=O)c2ccccc2n(CC(=O)Nc2ccc(C)cc2C)c1=O,66.8,78.0,0,0,0,0
O=C(NC1CCCc2ccccc21)C1CCN(S(=O)(=O)c2cccc3nsnc23)CC1 (stereo unspecified),0,0,0,0,0,0
CCOC(=O)C1CCN(C(c2cccc(OC)c2)c2sc3nc(C)nn3c2O)CC1 (stereo unspecified),0,86.7,0,0,0,0
CCOC(=O)C1=C(C)N2C(=C(C#N)[C@@H]1c1ccc(C(=O)OC)cc1)SC[C@@]2(O)C(C)(C)C,98,97,0,0,-,0
CCOC(=O)CN1C(=O)C(O)(C2CCc3ccccc3C2=O)c2ccccc21 (stereo unspecified),0,73,0,0,0,0
Nc1c(S(=O)(=O)c2cccc(Cl)c2)c2nc3ccccc3nc2n1/N=C/c1ccc(O)c(O)c1,0,0,0,0,0,0
Cc1ccccc1NC(=O)CN1C(=O)COc2ccc(Cl)cc21,55,97,0,0,0,0
Cc1cc(N2CCOCC2)n2nc(-c3cccc(F)c3)cc2n1,-,-,-,0,0,-
Cc1nn(C)c(C)c1S(=O)(=O)N(CC(=O)NC1CCCCCC1)c1ccc(C(C)C)cc1,0,0,0,0,-,0
COc1ccccc1Nc1nc(C)cc(C)c1C(N)=O,0,0,0,0,0,0
O=C(O)c1cccc(NC(=O)C2CCCO2)c1 (stereo unspecified),0,0,0,0,-,0
CS(=O)(=O)N(CC(O)Cn1c2ccccc2c2ccccc21)c1ccccc1 (stereo unspecified),96.7,95.9,0,0,0,0
O=C(Nc1ccc(N2CCN(C(=O)c3ccco3)CC2)c(Cl)c1)c1cccs1,0,0,0,0,71,0
Cc1ccc(-n2c(-c3cc(C)n(C)n3)n[nH]c2=S)cc1,0,0,0,0,-,0
Cn1cc(CC(=O)N2CCN(c3ccccc3F)CC2)c2ccccc21,0,99.6,0,0,-,0
CC1(C)CC(=O)C2=C(C1)N(c1ccc(F)cc1)C(=O)CC2c1ccccc1 (stereo unspecified),0,75.8,0,0,-,0
O=S(=O)(c1ccccc1)n1nc(-c2ccccc2)nc1NCc1ccco1,0,0,0,0,0,0
COc1ccc(C(O)c2nccn2Cc2ccccc2)cc1OC (stereo unspecified),0,0,0,0,-,0
COc1cccc(N2CCN(c3c(C#N)c(C(F)(F)F)nn3C)CC2)c1,92,94,0,0,-,0
O=C(CCCC(=O)OCC1CCCO1)OCC1CCCO1 (stereo unspecified),0,0,0,0,0,0
CSc1ccccc1NC(=O)c1cc(C)on1,0,0,0,0,-,2.4
SMILES,CYP2C9 inhib,CYP2C19 inh,CYP2C19 activ,E coli WT exp,tolC growth inh,CYP2C9 act
COc1cccc(NC2SC(=O)N(c3ccccc3)C2=O)c1 (stereo unspecified),0,0,0,0,0,0
C=CCn1c(SCC(=O)c2ccccc2)nnc1-c1cc2ccccc2o1,0,78,0,0,0,0
Cc1ccccc1NC(=O)CSc1nc(Nc2ccccc2)nc(N2CCOCC2)n1,62.1,0,0,0,0,0
O=C(O)c1ccc(Cn2cc(Cl)cn2)cc1,0,0,0,0,0,0
N#Cc1ccc(N=c2ssnc2Cl)cc1,97,0,0,0,-,0
N#CC1=C(N)OC2=C(CN(Cc3ccccc3)C/C2=C\c2cccnc2)C1c1cccnc1 (stereo unspecified),0,0,0,0,-,0
Cc1cccc(NC(=O)CN(c2ccc(C(C)C)cc2)S(=O)(=O)c2c(C)nn(C)c2C)n1,97,96,0,0,-,0
CSc1ccccc1NC(=O)Nc1ccccc1,0,58,0,0,0,0
CCCCN1C(=O)C(O)(CC(=O)c2ccccc2OC)c2ccccc21 (stereo unspecified),-,-,-,-,0,-
O=C(OCCN1CCOCC1)C(c1ccccc1)c1ccccc1,56,70,0,0,0,0
CSc1nc2c(c(-c3ccc(O)cc3)c1C#N)CCC2,0,0,0,0,0,0
Cc1ccc(-c2nc(CS(=O)(=O)CC(=O)N3CCc4ccccc4C3)c(C)o2)cc1,72,0,0,0,0,0
COCCn1c(SCC(=O)Nc2sc(C)c(C)c2C#N)nnc1C(C)C,92,80,0,0,0,0
CC(OC(=O)c1nn(C)c(=O)c2ccccc12)C(=O)NCc1ccc2c(c1)OCO2 (stereo unspecified),78,0,0,0,0,0
COc1ccc(Nc2nc3ccccc3nc2NS(=O)(=O)c2cccs2)cc1,88,0,0,0,-,0
Cc1cc(C)nc(SCCC(=O)Nc2ccccc2C)n1,0,0,0,0,-,0
CS(=O)(=O)N(CC(=O)NC1CCCCCC1)Cc1ccccc1,0,86.6,0,0,0,0
Cn1c(SCC(=O)N2CCN(S(=O)(=O)c3ccc(Cl)cc3)CC2)nc2ccccc21,0,58,0,0,-,2
Cc1cc(NC(=O)CSc2nc(-c3ccc(F)cc3)cs2)no1,0,0,0,0,0,0
Clc1ccc(C(c2nnnn2C2CCCC2)N2CCSCC2)cc1 (stereo unspecified),79,63,0,0,0,0
CCOc1ccccc1NS(=O)(=O)c1ccc(OC)c(OC)c1,-,-,-,0,0,-
CCOC(=O)c1c(C)[nH]c(C)c1C(=O)CSc1nnc(-c2ccco2)n1Cc1ccccc1,98.1,98.8,0,0,0,0
Cc1cccc(NC(=O)/C(=C\c2ccco2)NC(=O)c2cccs2)c1,0,0,0,0,-,0
O=C(O)CCc1ccc(-c2ccc(Br)cc2)n1Cc1ccco1,0,0,0,0,0,0
COc1cccc(CNC(=O)CSCc2cnn(-c3ccccc3)c2-n2cccc2)c1,94,92,0,0,-,0
COC(=O)c1c(C)oc2c1cc(NS(=O)(=O)c1cccs1)c1ccccc12,95,92,0,0,-,0
CCCC(=O)Nc1nnc(CCN2CCCCC2)s1,0,0,0,0,-,0

# Bioassay records from PubChem.
